Assay results taken from ChEMBL document CHEMBL3102706, “Natural occurrence of organofluorine and other constituents from Streptomyces sp. TC1” (J Nat Prod, 2014).
Calls of active or inactive are those of the source. The calls are words filed in the database; no cut-off is given here.

Legend:
HCT-116 = assay: Cytotoxicity against human HCT116 cells; format: functional, cell-based
HeLa = assay: Cytotoxicity against human HeLa cells; format: functional, cell-based
AGS = assay: Cytotoxicity against human AGS cells; format: functional, cell-based
Albumin = Albumin (Bos taurus, UniProt P02769); assay: Binding affinity to bovine serum albumin at 25 uM by fluorescence spectra analysis; format: ADME; settings: cattle, isolated protein
Albumin, sequence (P02769 whole entry): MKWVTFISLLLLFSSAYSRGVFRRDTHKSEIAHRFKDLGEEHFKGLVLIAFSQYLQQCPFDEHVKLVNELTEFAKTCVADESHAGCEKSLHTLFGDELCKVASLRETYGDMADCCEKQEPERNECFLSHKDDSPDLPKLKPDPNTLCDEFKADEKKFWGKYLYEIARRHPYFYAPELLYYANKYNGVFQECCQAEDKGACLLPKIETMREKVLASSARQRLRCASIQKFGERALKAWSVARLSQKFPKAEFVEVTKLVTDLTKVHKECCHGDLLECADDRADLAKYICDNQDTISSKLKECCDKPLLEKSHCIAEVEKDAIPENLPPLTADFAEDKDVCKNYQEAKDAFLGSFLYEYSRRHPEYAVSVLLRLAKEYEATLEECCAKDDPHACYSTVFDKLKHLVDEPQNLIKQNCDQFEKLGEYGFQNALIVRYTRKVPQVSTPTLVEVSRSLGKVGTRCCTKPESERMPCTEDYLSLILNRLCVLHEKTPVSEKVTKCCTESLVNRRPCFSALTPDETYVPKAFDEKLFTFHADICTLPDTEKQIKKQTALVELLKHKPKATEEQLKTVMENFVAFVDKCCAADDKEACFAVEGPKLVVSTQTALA

DNA [1] = assay: Displacement of ethidium bromide from calf thymus DNA by spectrometric analysis; format: nucleic-acid assay; settings: Bos taurus
Outline: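 Competitive EtBr displacement from CT-DNA monitored by emission spectroscopy. Kq taken as slope of I0/I versus [Q]. Kapp obtained from KEB[EB] = Kapp[compound], using compound concentration giving 50% loss of EB fluorescence, KEB = 1.0 × 10^7 M−1, [EB] = 5 μM.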

[2] = Antioxidant activity assessed as superoxide radical scavenging activity by NBT reduction assay; format: functional
[3] = Antioxidant activity assessed as hydroxyl radical scavenging activity after 15 mins by spectrophotometric analysis; format: functional
[4] = tested on: Radical scavenging activity; assay: Antioxidant activity assessed as DPPH radical scavenging activity; format: functional
[5] = Antioxidant activity assessed as EDTA equivalent of chelating effect after 10 mins by spectrophotometric analysis; format: functional
Outline: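 Ferrous-ion chelation: compounds or EDTA standard added to 2 mmol/L FeCl2 solution, then 5 mmol/L ferrozine added to start reaction. Mixture shaken vigorously and left 10 min at room temperature. Absorbance read at 562 nm. Activity expressed as mg EDTA equivalent/g.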

[6] = Antioxidant activity assessed as trolox equivalents of ABTS radical scavenging activity after 30 mins by TEAC assay; format: functional
Outline: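 ABTS (7 mM in water) was oxidized with 2.45 mM potassium persulfate (final) for 12–16 h in the dark at room temperature. The radical was diluted in ethanol to A734 0.700 ± 0.02 at 30 °C, then added to sample or Trolox standards (final 0–15 μM). A734 was read at 30 °C, 30 min after mixing. Results are given as μmol Trolox equivalent/g.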

DNA [7] = assay: Binding affinity to calf thymus DNA by absorption titration; settings: Bos taurus

SMILES	Activity (HCT-116)	Activity (HeLa)	Activity (AGS)	Activity (Albumin)	Kapp (DNA [1]) [×10⁵ /M]	Kq (DNA [1]) [×10⁴ /M]	IC50 [2] [µM]	IC50 [3] [µM]	IC50 [4] [µM]	Activity [5] [mg/g]	Activity [6] [µmol/g]	Kb (DNA [7]) [×10⁴ /M]
CC(C)(C)c1cc(CCC(=O)O)cc(C(C)(C)C)c1F	inactive	inactive	inactive	Active	1.6	1.71	8.4	25.8	8.4	4.5	6740	3.13
C=CCC(CC=C)(CC=C)c1ccc(CCCCCCCCC)cc1O	inactive	inactive	inactive	Active	0.34	0.68	32.8	31.1	14.9	8.4	4020	2.23
CC(C)C[C@H](NC(=O)[C@@H](O)C[C@H](N)CN)C(N)=O	inactive	inactive	inactive	Active	0.13	0.26	34.6	35.5	34.7	11.9	4090	2.36
Cc1cc(C(C)(C)C)c(O)c(C(C)(C)C)c1 [BUTYLATED HYDROXYTOLUENE]							8.6	11.5	4.5	15.4	6050	
C[C@@H]1O[C@@H](OC[C@H]2O[C@@H](Oc3c(-c4ccc(O)c(O)c4)oc4cc(O)cc(O)c4c3=O)[C@H](O)[C@@H](O)[C@@H]2O)[C@H](O)[C@H](O)[C@H]1O [RUTIN]							4.7	19.4	4.7	18.5	10100	
